Experimental data reported in ChEMBL document CHEMBL1157506, “Synthesis and pharmacological characterization of chiral pyrrolidinylfuran derivatives: the discovery of new functionally selective muscarinic agonists” (J Med Chem, 2008).

Legend:
Cavia porcellus [1] = organism: Cavia porcellus; assay: Intrinsic activity at muscarinic M2 receptor in guinea pig atrium assessed as effect on inotropic activity relative to control; type: tissue-based; details: Cardiac atrium
Method in brief: (§1)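 Left atria in PSS at 30 °C, paced via platinum electrodes (1 ms, 1 Hz, 5-10 V). Inotropic force recorded isometrically after 2 h equilibration. A cumulative APE reference curve was obtained, then cumulative agonist curves. Responses are expressed as % of the control maximal response.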

Cavia porcellus [2] = organism: Cavia porcellus; assay: Intrinsic activity at muscarinic M3 receptor in guinea pig ileum assessed as effect on tissue tension changes relative to control; type: tissue-based
Method in brief: (§2)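 Ileum tension changes recorded isotonically after 30 min equilibration. APE curves were run at 30 min intervals; the first was discarded and the second was taken as control. Cumulative agonist curves followed, with responses expressed as % of the control maximum. Parallel reference-only tissues served as sensitivity checks.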

[3] = biological target: T1, Muscarinic acetylcholine receptor M5 (Homo sapiens, UniProt P08912); assay: Displacement of [3H]NMS from human muscarinic M5 receptor expressed in CHO cells by liquid scintillation counter; type: cell-based
T1 sequence (P08912 whole entry): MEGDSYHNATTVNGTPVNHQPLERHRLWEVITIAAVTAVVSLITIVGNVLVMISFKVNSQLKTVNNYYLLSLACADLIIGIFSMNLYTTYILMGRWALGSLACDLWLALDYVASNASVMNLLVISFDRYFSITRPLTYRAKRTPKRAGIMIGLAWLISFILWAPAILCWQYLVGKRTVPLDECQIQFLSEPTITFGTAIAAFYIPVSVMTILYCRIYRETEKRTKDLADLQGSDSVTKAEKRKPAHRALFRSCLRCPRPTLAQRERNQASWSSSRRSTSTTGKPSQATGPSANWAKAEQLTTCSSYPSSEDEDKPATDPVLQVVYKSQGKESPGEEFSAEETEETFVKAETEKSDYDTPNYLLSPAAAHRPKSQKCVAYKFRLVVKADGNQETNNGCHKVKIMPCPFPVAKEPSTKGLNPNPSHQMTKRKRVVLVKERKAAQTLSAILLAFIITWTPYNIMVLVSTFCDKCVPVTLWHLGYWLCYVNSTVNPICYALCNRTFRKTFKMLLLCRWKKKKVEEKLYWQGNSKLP
Method in brief: (§3)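 Membrane protein was 70 µg/mL for hm2, 50 µg/mL for hm4 and 25 µg/mL for hm5. Incubation was 120 min at room temperature in 25 mM sodium phosphate with 5 mM MgCl2, pH 7.4. GF/C filtration and scintillation counting followed; duplicates.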

[4] = biological target: Muscarinic acetylcholine receptor M3 (Homo sapiens, UniProt P20309); assay: Displacement of [3H]NMS from human muscarinic M3 receptor expressed in CHO cells by liquid scintillation counter; type: cell-based
Muscarinic acetylcholine receptor M3, sequence (P20309 whole entry): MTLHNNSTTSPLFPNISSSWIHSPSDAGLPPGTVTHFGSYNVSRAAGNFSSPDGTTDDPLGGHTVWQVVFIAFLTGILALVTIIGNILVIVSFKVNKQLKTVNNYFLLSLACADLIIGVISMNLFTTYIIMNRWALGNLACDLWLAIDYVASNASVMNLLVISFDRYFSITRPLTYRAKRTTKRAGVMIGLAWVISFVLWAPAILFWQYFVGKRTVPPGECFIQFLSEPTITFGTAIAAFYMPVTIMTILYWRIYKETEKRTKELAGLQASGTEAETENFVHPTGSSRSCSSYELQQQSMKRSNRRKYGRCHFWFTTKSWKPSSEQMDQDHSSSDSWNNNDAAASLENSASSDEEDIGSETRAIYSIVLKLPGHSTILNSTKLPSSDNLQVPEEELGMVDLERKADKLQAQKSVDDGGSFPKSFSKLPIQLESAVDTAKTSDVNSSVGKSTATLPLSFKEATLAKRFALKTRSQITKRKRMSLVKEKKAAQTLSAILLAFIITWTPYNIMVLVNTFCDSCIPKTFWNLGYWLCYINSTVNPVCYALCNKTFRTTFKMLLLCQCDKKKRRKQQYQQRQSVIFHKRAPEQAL

[5] = biological target: T2, Muscarinic acetylcholine receptor M2 (Homo sapiens, UniProt P08172); assay: Displacement of [3H]NMS from human muscarinic M2 receptor expressed in CHO cells by liquid scintillation counter; type: cell-based; method in brief: as §3
T2 sequence (P08172 whole entry): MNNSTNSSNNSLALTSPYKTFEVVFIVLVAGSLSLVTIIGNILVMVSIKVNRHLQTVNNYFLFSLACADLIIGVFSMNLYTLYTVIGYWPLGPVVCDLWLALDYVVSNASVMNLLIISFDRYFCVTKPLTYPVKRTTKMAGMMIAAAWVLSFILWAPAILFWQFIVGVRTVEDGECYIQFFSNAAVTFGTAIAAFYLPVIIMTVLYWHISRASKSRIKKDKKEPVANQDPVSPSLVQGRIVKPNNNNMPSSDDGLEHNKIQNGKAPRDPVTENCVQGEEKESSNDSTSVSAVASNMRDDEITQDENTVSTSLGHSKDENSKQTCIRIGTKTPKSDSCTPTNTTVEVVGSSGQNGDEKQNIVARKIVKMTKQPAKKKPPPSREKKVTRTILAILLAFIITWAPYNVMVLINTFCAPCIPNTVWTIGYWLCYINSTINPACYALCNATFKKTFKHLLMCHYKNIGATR

[6] = Agonist activity at muscarinic M2 receptor in guinea pig atrium assessed as effect on inotropic activity; type: functional, Cavia porcellus, Cardiac atrium; method in brief: as §1
[7] = Antagonist activity at muscarinic M1/M4 receptor in guinea pig lung assessed as effect on tissue contraction; type: functional, Cavia porcellus
Oryctolagus cuniculus = organism: Oryctolagus cuniculus; assay: Intrinsic activity at muscarinic M1/M4 receptor in New Zealanda white rabbit vas deferens assessed as effect on isometric tissue contraction relative to control; type: tissue-based
Method in brief: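 Vas deferens in solution with 10^-6 M yohimbine and 10^-8 M tripitramine at 30 °C, field-stimulated (0.1 ms, 2 Hz, 10-15 V). Contractions recorded isometrically after 1 h equilibration. A cumulative McN-A-343 reference curve was built, then cumulative curves to the test agonist. Responses are expressed as % of the control curve's maximum. Parallel reference-only tissues served as sensitivity checks.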

[8] = biological target: T3, Muscarinic acetylcholine receptor M4 (Homo sapiens, UniProt P08173); assay: Displacement of [3H]NMS from human muscarinic M4 receptor expressed in CHO cells by liquid scintillation counter; type: cell-based; method in brief: as §3
T3 sequence (P08173 whole entry): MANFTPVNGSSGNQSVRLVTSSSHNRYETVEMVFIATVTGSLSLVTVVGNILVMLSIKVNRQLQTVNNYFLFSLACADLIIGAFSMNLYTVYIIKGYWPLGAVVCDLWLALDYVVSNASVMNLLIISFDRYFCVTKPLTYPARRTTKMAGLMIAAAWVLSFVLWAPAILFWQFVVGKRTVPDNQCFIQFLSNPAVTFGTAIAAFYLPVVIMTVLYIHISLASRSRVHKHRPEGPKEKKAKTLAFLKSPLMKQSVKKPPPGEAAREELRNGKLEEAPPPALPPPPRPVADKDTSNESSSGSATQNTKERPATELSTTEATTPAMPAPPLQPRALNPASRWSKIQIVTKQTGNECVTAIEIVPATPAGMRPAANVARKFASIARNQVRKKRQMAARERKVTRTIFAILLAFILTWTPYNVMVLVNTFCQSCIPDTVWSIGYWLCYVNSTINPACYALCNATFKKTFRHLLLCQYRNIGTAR

[9] = Agonist activity at muscarinic M3 receptor in guinea pig ileum assessed as effect on tissue tension changes; type: functional, Cavia porcellus; method in brief: as §2
[10] = biological target: T4, Muscarinic acetylcholine receptor M1 (Homo sapiens, UniProt P11229); assay: Displacement of [3H]NMS from human muscarinic M1 receptor expressed in CHO cells by liquid scintillation counter; type: cell-based
T4 sequence (P11229 whole entry): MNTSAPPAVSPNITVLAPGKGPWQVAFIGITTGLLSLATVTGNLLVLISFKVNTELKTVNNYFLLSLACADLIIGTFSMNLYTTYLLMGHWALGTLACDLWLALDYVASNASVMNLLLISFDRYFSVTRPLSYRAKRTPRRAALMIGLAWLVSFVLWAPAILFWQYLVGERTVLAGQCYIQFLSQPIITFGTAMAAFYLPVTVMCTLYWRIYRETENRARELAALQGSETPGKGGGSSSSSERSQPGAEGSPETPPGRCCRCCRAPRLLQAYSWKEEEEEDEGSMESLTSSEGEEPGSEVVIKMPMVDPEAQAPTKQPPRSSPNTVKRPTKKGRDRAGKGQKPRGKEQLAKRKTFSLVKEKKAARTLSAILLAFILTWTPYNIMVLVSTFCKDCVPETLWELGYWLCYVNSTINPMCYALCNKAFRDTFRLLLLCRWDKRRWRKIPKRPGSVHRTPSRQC

[11] = Agonist activity at muscarinic M1/M4 receptor in guinea pig lung assessed as effect on tissue contraction; type: functional, Cavia porcellus
Cavia porcellus [12] = organism: Cavia porcellus; assay: Intrinsic activity at muscarinic M1/M4 receptor in guinea pig lung assessed as effect on tissue contraction relative to control
[13] = Antagonist activity at muscarinic M1/M4 receptor in New Zealanda white rabbit vas deferens assessed as effect on isometric tissue contraction; type: functional, Oryctolagus cuniculus
Method in brief: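 Rabbit vas deferens bathed at 30 °C with 10^-6 M yohimbine and 10^-8 M tripitramine to block α2-adrenoceptors and M2 receptors. Electrically stimulated with square-wave pulses (0.1 ms, 2 Hz, 10-15 V) and equilibrated 1 h. Isometric contractions recorded during a cumulative dose-response curve to McN-A-343. Responses are expressed as % of maximal control-curve response, with parallel reference-agonist-only tissues run.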

| Compound | Intrinsic activity (Cavia porcellus [1]) | Intrinsic activity (Cavia porcellus [2]) | Ki [3] [µM] | Ki [4] [µM] | Ki [5] [µM] | pD2 [6] | pKb [7] | Intrinsic activity (Oryctolagus cuniculus) | Ki [8] [µM] | pD2 [9] | Ki [10] [µM] | pD2 [7] | pD2 [11] | Intrinsic activity (Cavia porcellus [12]) | pKb [13] | A50 (Cavia porcellus [1]) |
| --- | --- | --- | --- | --- | --- | --- | --- | --- | --- | --- | --- | --- | --- | --- | --- | --- |
| C[N+]1(C)CCC[C@H]1c1ccco1.[I-] | 0.3 | 0.41 | 20.9 | 21.4 | 7.41 | 7.19 | <5 | 0.21 | 21.4 | 5.77 | 30.9 |  |  |  |  |  |
| C[N+]1(C)CCCC1c1ccco1.[I-] (racemic) | 0.38 | 0.19 | 3.16 | 2.75 | 3.72 | 6.65 |  | 0.26 | 6.46 | 5.65 | 5.25 | <5 |  |  |  |  |
| C[N+]1(C)CCC[C@@H]1c1ccco1.[I-] | 0.4 | 0.25 | 23.4 | 17.8 | 14.1 | 6.49 |  | 0.28 | 28.2 | 5.37 | 51.3 | <5 |  |  |  |  |
| CN1CCC[C@H]1c1ccco1 | 0.65 | 0.37 | 63.1 | 52.5 | 30.9 | 6.82 |  | 0.3 | 56.2 | 5.83 | 43.7 |  | 6.72 | 0.33 |  |  |
| Cc1ccc(C2CCCN2)o1 (racemic) | 1 | 0.97 | 19.1 | 18.2 | 4.27 | 6.66 | 5.51 |  | 51.3 | 5.57 | 38 |  |  |  |  |  |
| Cc1ccc(C[N+](C)(C)C)o1 |  |  | 6.92 | 6.17 | 0.955 |  |  |  | 6.31 |  | 7.94 |  |  |  |  |  |
| Cc1ccc([C@H]2CCC[N+]2(C)C)o1.[I-] | 0.44 | 0.26 | 9.55 | 7.76 | 2.69 | 7.66 | <5 |  | 13.8 | 7.1 | 13.8 |  |  |  | 5.67 |  |
| c1coc(C2CCCN2)c1 (racemic) |  |  | 16.6 | 11.5 | 29.5 |  |  |  | 87.1 |  | 178 |  |  |  |  |  |
| Cc1ccc(C2CCC[N+]2(C)C)o1.[I-] (racemic) | 0.33 | 0.28 | 4.68 | 6.92 | 1.91 | 7.55 | <5 |  | 4.37 | 7.25 | 7.41 |  |  |  |  |  |
| Cc1ccc([C@@H]2CCCN2)o1 | 0.6 | 1 | 138 | 148 | 28.8 | 6.1 | 5 |  | 209 | 5 | 155 |  |  |  | <5 |  |
| c1coc([C@H]2CCCN2)c1 |  |  | 31.6 | 25.1 | 77.6 |  |  |  | 89.1 |  | 46.8 |  |  |  |  |  |
| Cc1ccc([C@H]2CCCN2)o1 |  | 1 | 15.8 | 12 | 3.24 | 6.71 |  | 1 | 29.5 | 6.16 | 14.5 |  | 5.45 | 0.32 |  | 1 |
| Cc1ccc([C@H]2CCCN2C)o1 | 0.32 | 0.22 | 31.6 | 28.8 | 19.5 | 6.4 | <5 |  | 58.9 | 4.93 | 44.7 |  |  |  | <5 |  |
| C#CCOC(=O)C1=CCCN(C)C1 [ARECAIDINE PROPARGYL ESTER] | 1 | 1 |  |  |  | 8.67 |  | 1 |  | 7.64 |  |  | 5.56 | 1 |  |  |
| C[N+](C)(C)CCOC(N)=O.[Cl-] [CARBACHOL] | 1 | 1 |  |  |  |  |  |  |  |  |  |  |  | 1 |  |  |
| CN1CCC[C@@H]1c1ccco1 | 0.45 | 0.31 | 75.9 | 81.3 | 47.9 | 7.38 | <5 | 0.47 | 79.4 | 5.65 | 77.6 |  |  |  |  |  |
| c1coc([C@@H]2CCCN2)c1 |  |  | 47.9 | 43.7 | 107 |  |  |  | 102 |  | 63.1 |  |  |  |  |  |
| C[N+](C)(C)CC#CCOC(=O)Nc1cccc(Cl)c1 |  |  | 3.8 | 2.4 | 3.24 |  |  | 1 | 9.12 |  | 1.95 |  |  |  |  |  |
